# Source: ChEMBL document CHEMBL3297699, “Synthesis of novel fluoro analogues of MKC442 as microbicides” (J Med Chem, 2014)
# pEC50: −log10 of the molar value.
# Experiments:
# [1] = tested on: Human immunodeficiency virus 1; test: Antiviral activity against […] HIV1 harboring Y181C mutant infected in human MT4 cells assessed as inhibition of virus-induced cytopathogenicity after 4 days by MTT assay; type: functional, organism-based; settings: Human immunodeficiency virus 1, MT4, 96 h
# Summary of the method: (§1)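 MT-4 cells grown at 37 °C, 5% CO2 in RPMI-1640 with 10% FCS, penicillin and streptomycin. Compounds taken up in DMSO at […] (stock), then diluted in medium. 1 × 10^4 cells per well with serial compound dilutions, then HIV-1 inoculum sized to give complete cytopathogenicity by day 4. Viability read by MTT. […] Mean of three independent determinations.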
# [2] = tested on: Human immunodeficiency virus 1; test: Antiviral activity against HIV1 CRF01 infected in human dendritic cells assessed as inhibition of p24 in supernatants; settings: Human immunodeficiency virus 1, CRF01, dendritic cells
# [3] = tested on: Human immunodeficiency virus 1; test: Antiviral activity against HIV1 MP411 infected in human dendritic cells assessed as inhibition of p24 in supernatants; settings: Human immunodeficiency virus 1, MP411, dendritic cells
# [4] = tested on: Human immunodeficiency virus 1; test: Antiviral activity against HIV1 MP582 infected in human dendritic cells assessed as inhibition of p24 production; settings: Human immunodeficiency virus 1, MP582, dendritic cells
# [5] = tested on: Human immunodeficiency virus 1; test: Antiviral activity against TMC125-resistant HIV1 harboring RT 109M, 138K, 190E mutant infected in human MT4 cells assessed as inhibition of virus-induced cytopathogenicity after 4 days by MTT assay; type: functional, organism-based; settings: Human immunodeficiency virus 1, MT4, 96 h; summary of the method: as §1
# [6] = tested on: Human immunodeficiency virus 1; test: Ratio of EC50 for zidovudine-resistant HIV1 harboring RT 67N, 70R, 215F, 219Q mutant to EC50 for wild type HIV1 3B; type: functional
# [7] = tested on: Human immunodeficiency virus 1; test: Antiviral activity against TMC120-resistant HIV1 harboring RT 100I, 138G mutant infected in human MT4 cells assessed as inhibition of virus-induced cytopathogenicity after 4 days by MTT assay; type: functional, organism-based; settings: Human immunodeficiency virus 1, MT4, 96 h; summary of the method: as §1
# [8] = tested on: Human immunodeficiency virus 1; test: Antiviral activity against NRTI-resistant HIV1 MP1315 infected in human dendritic cells assessed as inhibition of p24 in supernatants; settings: Human immunodeficiency virus 1, MP1315, dendritic cells
# [9] = tested on: Human immunodeficiency virus 1; test: Antiviral activity against HIV1 infected in human MT4 cells assessed as lowest compound concentration required to irreversibly knock out vial multiplication treated 4 hrs before infection measured after 40 days by MTT assay; type: functional
# Summary of the method: (§2)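 HIV-1-infected MT-4 cells at high MOI (5−10 CCID50/cell) in 40-day assays. Compound is given continuously (chronic), for only the first 4 h after infection, or for 4 h immediately before infection. Cells are resuspended at 10^5 cells/mL every 4 days. The value is the lowest concentration that irreversibly knocks out HIV-1 multiplication, as the mean of three independent determinations.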
# [10] = Cytotoxicity against human MT4 cells after 40 days by MTT assay; type: cell-based
# Summary of the method: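 Mock-infected MT-4 cells at 1 × 10^5 cells/mL, 37 °C, with various compound concentrations for 40 days. One-tenth of the culture is moved every 3−4 days into fresh drug-containing medium at low density to keep growth exponential. Viability is read by MTT at each passage. The value is the maximum concentration still allowing exponential proliferation, as the mean of three determinations.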
# [11] = Cytotoxicity against human MT4 cells after 96 hrs by MTT assay; type: cell-based
# Summary of the method: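 Serial compound dilutions (from DMSO stocks at […]) are added, then cells are held 96 h at 37 °C in humidified 5% CO2. Viability is read by MTT. The value is the concentration reducing proliferation by 50%, as the mean of three independent determinations, run in parallel with the antiviral assays.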
# [12] = tested on: Human immunodeficiency virus 1; test: Antiviral activity against HIV1 W5269 infected in human dendritic cells assessed as inhibition of p24 production; settings: Human immunodeficiency virus 1, W5269, dendritic cells
# [13] = tested on: Human immunodeficiency virus 1; test: Antiviral activity against MC1220-resistant HIV1 harboring RT 100I, 179D, 181C mutant infected in human MT4 cells assessed as inhibition of virus-induced cytopathogenicity after 4 days by MTT assay; type: functional, organism-based; settings: Human immunodeficiency virus 1, MT4, 96 h; summary of the method: as §1
# [14] = tested on: Human immunodeficiency virus 1; test: Antiviral activity against efavirenz-resistant HIV1 harboring RT 100I, 103R, 179D, 225H mutant infected in human MT4 cells assessed as inhibition of virus-induced cytopathogenicity after 4 days by MTT assay; type: functional, organism-based; settings: Human immunodeficiency virus 1, MT4; summary of the method: as §1
# [15] = tested on: Human immunodeficiency virus 1; test: Antiviral activity against wild type HIV1 3B infected in human MT4 cells assessed as inhibition of virus-induced cytopathogenicity after 4 days by MTT assay; type: functional, organism-based; settings: Human immunodeficiency virus 1, 3B, MT4, 96 h; summary of the method: as §1
# [16] = tested on: Human immunodeficiency virus 1; test: Antiviral activity against MDR-resistant HIV1 harboring 41L, 74V, 106A, 215Y mutant infected in human MT4 cells assessed as inhibition of virus-induced cytopathogenicity after 4 days by MTT assay; type: functional, organism-based; settings: Human immunodeficiency virus 1, MT4, 96 h; summary of the method: as §1
# [17] = tested on: Human immunodeficiency virus 1; test: Antiviral activity against zidovudine-resistant HIV1 harboring RT 67N, 70R, 215F, 219Q mutant infected in human MT4 cells assessed as inhibition of virus-induced cytopathogenicity after 4 days by MTT assay; type: functional, organism-based; settings: Human immunodeficiency virus 1, MT4, 96 h; summary of the method: as §1
# [18] = tested on: Human immunodeficiency virus 1; test: Ratio of EC50 for MDR-resistant HIV1 harboring 41L, 74V, 106A, 215Y mutant to EC50 for wild type HIV1 3B; type: functional
# [19] = tested on: Human immunodeficiency virus 1; test: Antiviral activity against HIV1 MP1033 infected in human dendritic cells assessed as inhibition of p24; settings: Human immunodeficiency virus 1, MP1033, dendritic cells
# [20] = tested on: Human immunodeficiency virus 1; test: Antiviral activity against HIV1 infected in human MT4 cells assessed as lowest compound concentration required to irreversibly knock out vial multiplication treated by chronic treatment measured after 40 days by MTT assay; type: functional; summary of the method: as §2
# [21] = tested on: Human immunodeficiency virus 1; test: Antiviral activity against HIV1 MP634 infected in human dendritic cells assessed as inhibition of p24 in supernatants; settings: Human immunodeficiency virus 1, MP634, dendritic cells
# [22] = tested on: Human immunodeficiency virus 1; test: Ratio of MC1220 EC50 to compound EC50 for HIV1 MP634 infected in human cells
# [23] = tested on: Human immunodeficiency virus 1; test: Antiviral activity against […] HIV1 harboring 103N, 181C mutant infected in human MT4 cells assessed as inhibition of virus-induced cytopathogenicity after 4 days by MTT assay; type: functional, organism-based; settings: Human immunodeficiency virus 1, MT4, 96 h; summary of the method: as §1
# [24] = tested on: Human immunodeficiency virus 1; test: Ratio of EC50 for efavirenz-resistant HIV1 harboring RT 100I, 103R, 179D, 225H mutant to EC50 for wild type HIV1 3B; type: functional
# [25] = tested on: Human immunodeficiency virus 1; test: Antiviral activity against HIV1 CRF02 infected in human dendritic cells assessed as inhibition of p24 in supernatants; settings: Human immunodeficiency virus 1, CRF02, dendritic cells
# [26] = tested on: Human immunodeficiency virus 1; test: Antiviral activity against HIV1 infected in human MT4 cells assessed as lowest compound concentration required to irreversibly knock out vial multiplication treated 4 hrs after infection measured after 40 days by MTT assay; type: functional; summary of the method: as §2
# [27] = tested on: Human immunodeficiency virus 1; test: Antiviral activity against saquinavir-resistant HIV1 infected in human MT4 cells assessed as inhibition of virus-induced cytopathogenicity after 4 days by MTT assay; type: functional, organism-based; settings: Human immunodeficiency virus 1, MT4, 96 h; summary of the method: as §1
# [28] = tested on: Human immunodeficiency virus 1; test: Antiviral activity against HIV1 MP1308 infected in human dendritic cells assessed as inhibition of p24; settings: Human immunodeficiency virus 1, MP1308, dendritic cells
# [29] = tested on: Human immunodeficiency virus 1; test: Ratio of EC50 for saquinavir-resistant HIV1 to EC50 for wild type HIV1 3B; type: functional
# [30] = tested on: Human immunodeficiency virus 1; test: Antiviral activity against 6-[(3,5-Dimethylphenyl)fluoromethyl]-5-ethyl-1-{[[4-(3-hydroxyprop-1-ynyl)benzyl]oxy]methyl}pyrimidine-2,4(1H,3H)-dione-resistant HIV1 harboring RT 106I, 181C mutant infected in human MT4 cells assessed as inhibition of virus-induced cytopathogenicity after 4 days by MTT assay; type: functional, organism-based; settings: Human immunodeficiency virus 1, MT4; summary of the method: as §1
structure (smiles),measurement,setting,value
CCc1c(C(F)c2cc(C)cc(C)c2)n(COCc2ccc(C#CCO)cc2)c(=O)[nH]c1=O (stereo not given),pEC50,[1],7.40
same,EC99,[2],0.01 µM
same,EC99,[3],0.01 µM
same,EC99,[4],0.01 µM
same,pEC50,[5],6.05
same,Ratio EC50,[6],1.7
same,pEC50,[7],8.00
same,EC99,[8],0.0001 µM
same,Activity,[9],>20 µM
same,MNTC at 960 h,[10],10 µM
same,CC50 at 96 h,[11],37 µM
same,EC99,[12],0.01 µM
same,pEC50,[13],7.40
same,pEC50,[14],7.00
same,pEC50,[15],8.22
same,pEC50,[16],7.70
same,pEC50,[17],8.00
same,Ratio EC50,[18],3.3
same,EC99,[19],0.01 µM
same,Activity,[20],0.5 µM
same,EC99,[21],0.01 µM
same,Ratio EC50,[22],10
same,pEC50,[23],6.52
same,Ratio EC50,[24],>10
same,EC99,[25],0.1 µM
same,Activity,[26],>20 µM
same,pEC50,[27],7.70
same,EC99,[28],0.01 µM
same,Ratio EC50,[29],3.3
same,pEC50,[30],5.70
